Screening results (PubChem)
CXCR6 inh = CXCR6 (human) receptor inhibition; O00574; CHO-K1 PathHunter CXCR6 beta-arrestin, luminescence; inhibition, % at 20 µM; 360,000 compounds, 0.36% hits; AID 602244; in the data active = inhibition above about 34%, passing the limit was not always enough;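 note: antagonist mode with CXCL16 agonist at 10 nM final; 0% = 10 nM CXCL16 with DMSO and 100% = unstimulated wells without agonist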
Target sequence (O00574 whole entry, looked up): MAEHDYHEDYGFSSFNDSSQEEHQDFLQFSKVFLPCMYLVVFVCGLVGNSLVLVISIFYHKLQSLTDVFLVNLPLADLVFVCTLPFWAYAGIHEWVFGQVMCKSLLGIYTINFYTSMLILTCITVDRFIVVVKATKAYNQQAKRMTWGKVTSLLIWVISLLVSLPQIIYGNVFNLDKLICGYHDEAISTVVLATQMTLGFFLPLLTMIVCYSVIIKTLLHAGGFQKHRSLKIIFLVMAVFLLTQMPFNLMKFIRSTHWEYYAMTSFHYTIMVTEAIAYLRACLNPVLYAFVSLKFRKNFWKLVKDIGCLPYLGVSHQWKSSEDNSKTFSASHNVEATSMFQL
APJ ag = APJ receptor agonism. 330,000 compounds, 0.11% hits. P35414. activation, % at 20 µM. AID 2520. CHO-K1 APJ PathHunter beta-arrestin, luminescence; 0% DMSO wells, 100% apelin;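 active = activation more than six SD over the plate average, tested at 20 µM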;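 note: 0% = DMSO alone and 100% = apelin-13 at 10 nM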
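Assay system: CHO-K1 cells stably expressing ProLink-tagged human APJ and arrestin–beta-gal acceptor. Compound dosing: 20 µM single point, 1% DMSO. Times: 16-18 h seeding, 90 min dark compound exposure, 60 min detection. Detection: beta-gal luminescence. Evaluation: APJ–arrestin association signal. Controls: negative DMSO alone, positive Apelin-13 at 10 nM.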
HTR2A ag = agonists of mouse serotonin 5-HT2A receptor (HTR2A); activation, % at 7.6 µM; CHO-K1 mHTR2A beta-arrestin complementation, luminescence; percent of 30 µM serotonin response; P35363; 360,000 compounds, 0.66% hits;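 active = activation above a run cutoff, the mean activation of all tested compounds plus 3 SD, cut at about 14% in these data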;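 note: 0% = plate median of compound wells and 100% = 30 µM serotonin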
APJ antag = antagonists of human APJ apelin receptor | 330,000 compounds, 0.32% hits | CHO-K1 APJ beta-arrestin complementation, luminescence | inhibition, % at 20 µM | P35414;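 active = inhibition above about 40% at 20 µM, limit read from the data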;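 note: cells challenged with 10 nM apelin-13 agonist together with compound; plate controls were apelin-13 plus DMSO wells for no effect and DMSO wells lacking apelin-13 for full effect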
CCR6 antagonist = antagonists of human CCR6 receptor; P51684; AID 493098; CHO-K1 CCR6 PathHunter beta-arrestin, luminescence, CCL20-stimulated; inhibition, % at 20 µM; 340,000 compounds, 0.49% hits;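 active = compounds whose inhibition of the agonist-driven luminescence signal at 20 µM reaches about 50%, limit read from the data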;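 note: cells stimulated with CCL20 at 14 nM final; plate controls were DMSO with CCL20 for no effect and DMSO without agonist for full effect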
NTR1 agonist = NTR1 (human) agonism; P30989; NTR1-U2OS beta-arrestin-GFP spot imaging, agonist mode; activation, % at 20 µM; 330,000 compounds, 0.17% hits; AID 493036;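 active = activation at or above 40% of the spot to cytoplasm intensity ratio, with at least 20 cells analyzed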;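 note: 0% = DMSO without peptide and 100% = 100 nM NTR1 peptide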
OPRM1 ag = activates human mu opioid receptor in HTR2A counterscreen | shares compounds with HTR2A ag | U2OS OPRM1 beta-arrestin PathHunter, luminescence; DMSO 0%, DAMGO 9.3 µM 100% | activation, % at 9.3 µM | 2,300 compounds, 5.3% hits;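 active = mean activation above the mean of DMSO-only wells plus 3 SD, cut at about 0.5% in these data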
m5-HT2A ag conf = mouse HTR2A agonism confirmed | 2,300 compounds, 19% hits | activation, % at 7.6 µM | shares compounds with HTR2A ag | CHO-K1 PathHunter beta-arrestin recruitment, luminescence; DMSO 0%, 30 µM serotonin 100%;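 active = mean activation across triplicates above the hit threshold derived in the original primary screen, cut at about 15% in these data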
* hit, by the source's call; nt = no result given. This is a sample that favours compounds with a hit; in the whole collection about 1.5% have one here.

SMILES	CXCR6 inh	APJ ag	HTR2A ag	APJ antag	CCR6 antagonist	NTR1 agonist	OPRM1 ag	m5-HT2A ag conf
C[C@@]12CCC3[C@@](CCC4[C@@]3(C)CCC[C@@]4(C)C(=O)N3CCCCC3)(CC1=O)C2 (some centres undefined)	-11.5	-2.2	14.4*	16.0	9.8	7.7	-0.3	-5.1
Cc1ccc2nc(-c3ccc(NC(=O)CN4CCN(C(=O)c5ccco5)CC4)cc3)sc2c1	15.8	1.6	14.5*	19.0	20.4	17.1	-0.4	59.9*
BrC(/C=N/N1CCN(Cc2ccccc2)CC1)=C/c1ccccc1	0.4	-6.6	23.6*	9.1	12.5	0.5	-0.5	0.0
O=C(COc1ccccc1)Nc1nnc(-c2ccc(F)cc2)o1	7.9	-2.3	16.8*	-7.4	1.1	0.0	-0.6	2.5
CCOc1ccc(NC(=O)c2ccncc2)cc1	-4.9	-4.0	1.2	-9.5	-17.7	0.1	nt	nt
O=C(N/N=C/c1cc2ccccc2[nH]1)c1ccccc1Cl	-3.0	-0.1	-3.8	-18.6	1.7	1.8	nt	nt
O=C(Cc1cccc(NC(=O)C2CCCN(C(=O)C3CCC3)C2)c1)Nc1ccc(C(=O)N2CCOCC2)cc1 (centres undefined)	-2.5	nt	29.2*	nt	-3.9	nt	-0.6	-6.3
CCC(=O)NCc1csc(-c2cccs2)n1	-3.6	-4.6	38.6*	12.7	9.4	-0.6	-0.6	-1.9
OCCNc1nc2ccccc2nc1NCCO	-1.4	-0.6	23.2*	2.8	-3.2	-0.4	-0.4	1.4
O=C1CCc2cc(S(=O)(=O)Nc3cccc(Cl)c3)ccc2N1	-2.8	nt	-2.1	nt	nt	nt	nt	nt
COc1ccc(S(=O)(=O)NC(C)C(=O)Nc2ccc3c(c2)OCO3)cc1OC (centres undefined)	-2.6	-0.8	-2.2	7.4	8.3	2.5	nt	nt
CCN(CC)C(=O)Cn1cc(C(=O)C(=O)N2CCN(c3ccccc3)CC2)c2ccccc21	1.2	-1.1	8.8	10.6	3.3	1.0	nt	nt
O=C(O)C1CC1C(=O)N1CCN(c2ccc(Cl)c(Cl)c2)CC1 (centres undefined)	-16.7	-0.1	35.5*	-4.3	7.1	-2.0	-0.7	18.6*
O=[N+]([O-])c1cc2ncccc2c2ncccc12	-12.3	nt	14.6*	nt	nt	nt	0.1	-4.4
CSCc1cc(N(C)c2ccccc2)nc(-c2ccccc2)n1	-5.8	-3.9	-6.4	20.1	5.2	4.4	nt	nt
COc1ccc(OC)c(C2=Nn3c(nnc3-c3cc(OC)c(OC)c(OC)c3)SC2)c1	5.9	-4.2	14.9*	-4.1	15.1	9.3	-0.5	7.4
COc1cc(NC(=O)c2ccco2)c(OC)cc1NC(=O)Nc1ccc(Cl)cc1	-2.5	9.5	14.7*	-8.2	-33.1	5.2	-0.3	-2.1
Cc1sc(-c2ccccn2)nc1OC(=O)c1ccc(F)cc1F	-2.6	nt	14.8*	nt	-3.8	nt	-0.6	8.0
CCOC(=O)COc1coc(CN2CCN(c3ccc(F)cc3)CC2)cc1=O	7.8	-3.0	-0.4	0.3	-5.5	-0.5	nt	nt
Cc1nc2ccc(NS(=O)(=O)c3ccc(F)cc3F)cc2s1	-10.0	-1.2	21.8*	-9.9	-4.8	-0.3	-0.4	-3.1
CCCCNc1c(-c2cccc(-c3ccc(OC)cc3)c2)nc2cc(C)ccn12	4.7	7.3	-5.2	-27.9	-13.6	33.4	nt	nt
Fc1ccc(CN2CCN(c3ncccn3)CC2)cc1	1.5	-4.3	22.6*	-9.5	-3.3	0.3	1.3*	142.0*
COc1ccc(-c2cc(C(=O)N3CCCC3)no2)cc1OC	-2.7	-3.1	22.5*	-15.4	16.9	-0.2	-0.5	0.6
COc1ccc(NC(=O)c2cc([N+](=O)[O-])ccc2O)cc1	-8.0	-3.1	14.9*	22.3	10.3	3.6	-0.5	-3.2
